These results are taken from ChEMBL document CHEMBL4316609, “Chemical synthesis and functional characterization of a new class of ceramide analogues as anti-cancer agents” (Bioorg Med Chem, 2019).

The source made the active and inactive calls. The calls are words filed in the database; no cut-off is given here.

Series [1] deals with SW-620. In words: Induction of apoptosis in human SW620 cells assessed as Bcl-xl protein level at 10 uM measured after 48 hrs by Western blot analysis relative to beta-actin (reference value: 1). The class given is functional.
Series [2] deals with SW-620. In words: Induction of apoptosis in human SW620 cells assessed as XIAP protein level at 10 uM measured after 48 hrs by Western blot analysis relative to beta-actin (reference value: 1). The format is functional.
For series [3], the system named is SW-620. In words: Toxicity in athymic mouse xenografted with human SW620 cells assessed as serum creatine kinase level at 100 mg/kg administered as injection every other day for 15 days measured post last dose by ELISA (reference value: 1.94 +/- 1.04 U/L). The note with it: in vivo, 360 h.
Series [4] concerns SW-620. In words: Induction of apoptosis in human SW620 cells assessed as XIAP protein level at 20 uM measured after 48 hrs by Western blot analysis relative to beta-actin (reference value: 1). The format is functional.
Series [5] deals with SW-620. The experiment in a line: Induction of apoptosis in human SW620 cells assessed as Bcl-xl protein level at 20 uM measured after 48 hrs by Western blot analysis relative to beta-actin (reference value: 1). The class given is functional.
For series [6], the system named is HepG2. The experiment in a line: Cytotoxicity against human HepG2 cells measured after 48 hrs by MTT assay. The format is functional, cell-based. The conditions noted are these: HepG2, 48 h. Summed up:
(§1)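 Seeded at 7x10^3 cells/well and allowed 24 h to attach. Compounds added at final 0 to 200 μM and incubated 48 h. Viability read by MTT. IC50 taken as the concentration giving 50% growth inhibition; mean ± SD, N = 4.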

For series [7], the system named is MCF7. In words: Cytotoxicity against human MCF7 cells measured after 48 hrs by MTT assay. The format is functional, cell-based. The note with it: MCF7, 48 h. In short, it runs like this: as §1
The subject of a further series is A-431. The experiment in a line: Cytotoxicity against human A431 cells measured after 48 hrs by MTT assay. The format is functional, cell-based. The conditions noted are these: A-431, 48 h. In short, it runs like this: as §1
The nature of series [8]: Cytotoxicity against human SA cells measured after 48 hrs by MTT assay. The format is functional, cell-based. The conditions noted are these: +SA cell. Summed up: as §1
For series [9], the system named is SW-620. In words: Induction of apoptosis in human SW620 cells assessed as Bcl-xl protein level at 15 uM measured after 48 hrs by Western blot analysis relative to beta-actin (reference value: 1). The class given is functional.
The test system of series [10] is SW-620. The experiment in a line: Induction of apoptosis in human SW620 cells assessed as morphological changes by measuring appearance of shining cells at cytotoxic IC50 measured after 8 to 24 hrs by Hoechst 33342 staining based fluorescence microscopic analysis. The format is functional, cell-based.
The subject of series [11] is SW-620. In words: Induction of apoptosis in human SW620 cells assessed as XIAP protein level at 15 uM measured after 48 hrs by Western blot analysis relative to beta-actin (reference value: 1). The class given is functional.
Another series deals with SiHa. The experiment in a line: Cytotoxicity against human SiHa cells measured after 48 hrs by MTT assay. The class given is functional, cell-based. In short, it runs like this: as §1
The test system of series [12] is SW-620. The experiment in a line: Antitumor activity against human SW620 cells xenografted in athymic mouse assessed as suppression of tumor growth at 100 mg/kg administered as injection every other day for 15 days measured during compound dosing. The class given is functional, organism-based. Summed up:
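SW620 colon carcinoma cells (3x10^6 per mouse) implanted subcutaneously in athymic mice. Randomised at 60-80 mm³ tumour size, n=6 per group. Dosed 100 mg/kg on alternate days for 15 days. Vehicle control received 200 μL 1% polyoxyethylated castor oil. Tumour measured in three diameters with a caliper to give volume.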

For series [13], the system named is SW-620. The experiment in a line: Cytotoxicity against human SW620 cells measured after 48 hrs by MTT assay. The class given is functional, cell-based. The conditions noted are these: SW-620, 48 h. In short, it runs like this:
as §1

Series [14] deals with SW-620. In words: Potentiation of TRAIL-induced cytotoxicity against human SW620 cells assessed as reduction in cell growth at cytotoxic IC50 measured after 48 hrs by MTT assay. The class given is functional, cell-based. In short, it runs like this: (§2)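 Viability read by MTT. Growth inhibition calculated as OD570 of untreated minus OD570 of treated cells; mean and SD.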

Another series concerns LS-411N. In words: Potentiation of TRAIL-induced cytotoxicity against human LS411N cells assessed as reduction in cell growth at cytotoxic IC50 measured after 48 hrs by MTT assay. The format is functional, cell-based. Summed up: as §2
Series [15] deals with MCF7. The experiment in a line: Potentiation of TRAIL-induced cytotoxicity against human MCF7 cells assessed as reduction in cell growth at cytotoxic IC50 measured after 48 hrs by MTT assay. The format is functional, cell-based. Summed up: as §2
A further series concerns HeLa. The experiment in a line: Potentiation of TRAIL-induced cytotoxicity against human HeLa cells assessed as reduction in cell growth at cytotoxic IC50 measured after 48 hrs by MTT assay. The format is functional, cell-based. In short, it runs like this: as §2
The subject of series [16] is HepG2. In words: Potentiation of TRAIL-induced cytotoxicity against human HepG2 cells assessed as reduction in cell growth at cytotoxic IC50 measured after 48 hrs by MTT assay. The class given is functional, cell-based. In short, it runs like this: as §2

For the compound `CCCCCCCCCCCCCCNC(=O)[C@@H](NS(=O)(=O)c1ccc(C)cc1)[C@@H](C)O`, the “fold change (FC)” value in the series with SW-620 [1] is reported as 0.88; in the series with SW-620 [2], 1.06; in the series with SW-620 [4] it was 0.94; with SW-620 [5], 0.67; with SW-620 [9], 0.73; in the series with SW-620 [11], 1. Further, the Activity in the series on SW-620 [3] came to 2.32 U/L. In addition, the IC50 in the series on HepG2 [6] was found to be 10.9 µM; in the series on MCF7 [7] it was 12.9 µM; in the series with A-431, 12 µM; in [8] it was 10.9 µM; in the series with SiHa it was 19.2 µM; in the series with SW-620 [13], 15.2 µM. Also, the result in the series with SW-620 [10] and in the series on SW-620 [12] was Active.

Regarding `CCCCCCCCCCCCCCCCCCNC(=O)[C@@H](NC(=O)c1nccc2ccccc12)[C@@H](C)O`, the outcome with SW-620 [14], in the series with LS-411N, with MCF7 [15], in the series on HeLa and in the series with HepG2 [16] was Active. The IC50 in the series on HepG2 [6] came out at 96.9 µM; in the series with MCF7 [7] it was 30.8 µM; with A-431 it was 44.1 µM; in series [8], 49.1 µM; in the series on SiHa it was 51.2 µM.

On to `CCCCCCCCNC(=O)[C@@H](NC(=O)c1cc2ccccc2o1)[C@@H](C)O`, for which the outcome with SW-620 [14], with LS-411N, in the series on MCF7 [15], in the series with HeLa and in the series on HepG2 [16] was Active. The IC50 with HepG2 [6] was 81.3 µM; with MCF7 [7] it was 47.2 µM; in the series on A-431, 52.7 µM; in series [8] it was 40.8 µM; with SiHa it was 66.5 µM; in the series with SW-620 [13], 200 µM.

Turning to `CCCCCCCCCCCCCCNC(=O)[C@@H](NC(=O)Cc1c[nH]c2ccccc12)[C@@H](C)O`, the “fold change (FC)” value in the series with SW-620 [1] was 1.32; in the series with SW-620 [2], 1.03; in the series on SW-620 [4], 0.06; in the series with SW-620 [5], 0.47; in the series with SW-620 [9], 1.46; in the series with SW-620 [11], 0.86. Also, in the series on SW-620 [3], the Activity worked out at 2.44 U/L. The IC50 is 21.1 µM in the series on HepG2 [6]; 6.81 µM in the series with MCF7 [7]; 15.5 µM in the series with A-431; 11.5 µM in series [8]; 4.8 µM with SiHa; 22 µM in the series with SW-620 [13]. For the same compound, the outcome in the series with SW-620 [10] and in the series with SW-620 [12] was Active.

Take `CCCCCCCCCCCCNC(=O)[C@@H](NC(=O)c1ccccc1)[C@@H](C)O`: the result in the series with SW-620 [14], in the series on LS-411N, with MCF7 [15], in the series with HeLa and in the series with HepG2 [16] was Active. In addition, the IC50 in the series with MCF7 [7] was determined as 36.6 µM; in the series on A-431, 41.2 µM; in series [8] it was 75.5 µM; in the series with SiHa, 63.9 µM; in the series with SW-620 [13], 200 µM.

As for `CCCCCCCCCCCCCCNC(=O)[C@@H](NC(=O)c1cc2ccccc2n1C)[C@@H](C)O`, the IC50 with HepG2 [6] worked out at 34.5 µM; in the series with MCF7 [7], 25.7 µM; in the series on A-431, 13.7 µM; in series [8], 25.7 µM; in the series on SiHa, 26.5 µM; with SW-620 [13], 21.5 µM. Moreover, the result in the series with SW-620 [10] was Active.

For `CCCCCCCCCCCCNC(=O)[C@@H](NC(=O)c1ccco1)[C@@H](C)O`, the result in the series on SW-620 [14], in the series on LS-411N, in the series with MCF7 [15], in the series on HeLa and in the series on HepG2 [16] was Active. The IC50 with MCF7 [7] was 67.5 µM; with A-431, 92.4 µM; in series [8], 93.5 µM; with SiHa, 64.3 µM; in the series on SW-620 [13], 87.5 µM.

Consider `CCCCCCCCCCCCNC(=O)[C@@H](NC(=O)c1nccc2ccccc12)[C@@H](C)O`, for which the outcome in the series on SW-620 [14], in the series on LS-411N, with MCF7 [15], in the series on HeLa and with HepG2 [16] was Active. Besides, the IC50 in the series with HepG2 [6] was found to be 65.7 µM; with MCF7 [7] it was 50.5 µM; in the series with A-431 it was 62.8 µM; in [8], 51.9 µM; in the series on SiHa, 56.6 µM; with SW-620 [13], 65.8 µM.

As to `CCCCCCCCCCCCCCNC(=O)[C@@H](N)[C@@H](C)O`, the “fold change (FC)” value in the series with SW-620 [1] is listed as 0.82; in the series on SW-620 [2] it was 1.22; in the series on SW-620 [4] it was 0.15; in the series on SW-620 [5] it was 0.34; in the series on SW-620 [9], 0.68; in the series on SW-620 [11] it was 1.29. For the same compound, the Activity with SW-620 [3] came to 2.98 U/L. Further, the IC50 is 10.7 µM with MCF7 [7]; 14.6 µM in the series with A-431; 11 µM in series [8]; 11 µM with SiHa; 18.7 µM with SW-620 [13]. In the series with SW-620 [12], the outcome was Active.

Regarding `CCCCCCCCNC(=O)[C@@H](NC(=O)c1cccs1)[C@@H](C)O`, the outcome with SW-620 [14], in the series on LS-411N, in the series on MCF7 [15], with HeLa and in the series on HepG2 [16] was Active. Also, the IC50 came out at 72.5 µM with MCF7 [7], 32.1 µM in the series on A-431, 60.9 µM in series [8] and 91.9 µM in the series with SiHa.

Take `C/C=C/C=C/C(=O)N[C@H](C(=O)NCCCCCCCC)[C@@H](C)O`: the outcome in the series with SW-620 [14], in the series with LS-411N, with MCF7 [15], in the series with HeLa and in the series with HepG2 [16] was Active. Moreover, the IC50 was found to be 58.2 µM in the series on A-431, 40.4 µM in [8] and 200 µM in the series with SW-620 [13].

As for `CCCCCCCCCCCCCCNC(=O)[C@@H](NS(=O)(=O)c1ccc2ccccc2c1)[C@@H](C)O`, the “fold change (FC)” value is given as 1.05 in the series on SW-620 [1]; 1.21 in the series with SW-620 [2]; 0.93 in the series with SW-620 [4]; 0.55 with SW-620 [5]; 1.08 in the series on SW-620 [9]; 1.14 in the series on SW-620 [11]. Also, the Activity in the series on SW-620 [3] is 2.63 U/L. The IC50 in the series with HepG2 [6] came to 11.4 µM; in the series on MCF7 [7] it was 12.2 µM; in the series on A-431, 19.6 µM; in [8], 10.2 µM; in the series on SiHa, 11.1 µM; in the series with SW-620 [13], 9.36 µM. The result with SW-620 [10] and in the series with SW-620 [12] was Active.
